Tests used:
[1] = Drug recovery in Beagle dog urine at 0.5 mg/kg, iv administered as bolus dose measured from 0 to 168 hrs by HPLC-based liquid scintillation counting analysis; format: ADME, organism-based, Canis lupus familiaris; set-up: dose 0.5 mg/kg, route intravenous; details: read-out: Drug recovery
How it was run: (§1)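 After a 0.5 mg/kg iv bolus of [14C]M-III, urine was collected 0–24 h (rat) or 0–168 h (dog) and injected directly onto HPLC with fraction collection and scintillation counting. M-III in urine was derived from the urinary 14C excretion ratio and the [14C]M-III composition. CLrenal = urinary M-III amount / AUC0–24 h (rat) or AUC0–168 h (dog). Unbound CLrenal = CLrenal / free fraction.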

[2] = Ratio of drug level in kidney medulla to plasma in Beagle dog at 0.5 mg/kg, iv administered as bolus dose by HPLC-based liquid scintillation counting analysis; format: ADME, organism-based, Canis lupus familiaris; set-up: dose 0.5 mg/kg, route intravenous
How it was run: (§2)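 Rats received [14C]M-III in saline by continuous jugular-vein infusion for 4 h (0.5 mg/rat/h per methods; 0.25 mg/h in legend), then aortic blood and kidneys were collected. Dogs received a 0.5 mg/kg iv bolus, with blood and kidneys (cortex and medulla separated) collected at 24 h. 14C was measured in tissue homogenates and plasma as a tissue/plasma ratio. Rat n = 3, dog n = 2.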

Rattus norvegicus [3] = test: Intrinsic total body clearance in Crj:CD(SD)IGS rat at 0.125 mg/hr, iv administered as continuous infusion by HPLC based liquid scintillation counting analysis in presence of 16 mg/hr/kg probenecid; format: ADME, organism-based; details: in vivo
How it was run: (§3)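 Rats received a continuous iv infusion of [14C]M-III at 0.125 mg/rat/h, with probenecid co-infused at 16, 31 or 62 mg/h/kg or vehicle alone, for 5 h. Arterial plasma was sampled during infusion. CLtot = infusion rate / steady-state plasma M-III (120–180 min). Unbound fraction was measured by ultrafiltration of 5-h plasma (10,000 MWCO, 1500g, 37°C, 10 min). CLint = CLtot / unbound ratio.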

[4] = In vivo plasma protein binding in Crj:CD(SD)IGS rat at 0.125 mg/hr, iv administered as continuous infusion by ultrafiltration method in presence of 16 mg/hr/kg probenecid; format: ADME, organism-based; details: with probenecid 16 mg/hr/kg, read-out: PPB (converted); how it was run: as §3
[5] = Total body clearance in Crj:CD(SD)IGS rat at 0.5 mg/kg, iv administered as bolus dose by HPLC-based liquid scintillation counting analysis; format: ADME, organism-based; set-up: dose 0.5 mg/kg, route intravenous; details: in vivo
How it was run: (§4)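 [14C]M-III in saline given as a single iv bolus at 0.5 mg/kg to male rats (tail-vein blood, 5 min–24 h) or male beagle dogs (cephalic-vein blood, 5 min–168 h). Heparinized plasma counted for radioactivity; M-III quantified by HPLC with fraction collection and liquid scintillation counting. C5 min read directly; terminal t1/2 by linear regression, kel = ln2/t1/2, Vd = dose/back-extrapolated C0, CLtot = dose/AUCinf. Mean ± S.D., n = 3.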

[6] = In vivo plasma protein binding in Crj:CD(SD)IGS rat at 0.125 mg/hr, iv administered as continuous infusion by ultrafiltration method; format: ADME, organism-based; details: read-out: PPB (converted); how it was run: as §3
[7] = In vitro plasma protein binding in rat at 50 ug/ml by ultrafiltration method; format: ADME, cell-free; details: read-out: PPB (converted)
How it was run: (§5)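 [14C]M-III in saline was added to rat or dog plasma at final 0.5, 5 and 50 µg/ml. Plasma was ultrafiltered by centrifugation at 1500g and 37°C for 10 min, and 14C was measured in plasma and filtrate. Mean ± S.D., n = 3.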

[8] = Ratio of drug level in kidney cortex to plasma in Beagle dog at 0.5 mg/kg, iv administered as bolus dose by HPLC-based liquid scintillation counting analysis; format: ADME, organism-based, Canis lupus familiaris; set-up: dose 0.5 mg/kg, route intravenous; how it was run: as §2
Plasma = test: Plasma concentration in Beagle dog at 0.5 mg/kg, iv administered as bolus dose by HPLC based liquid scintillation counting analysis; format: ADME, organism-based, Canis lupus familiaris; set-up: dose 0.5 mg/kg, route intravenous; details: in vivo
[9] = Renal clearance in Beagle dog at 0.5 mg/kg, iv administered as bolus dose measured from 0 to 168 hrs by HPLC-based liquid scintillation counting analysis; format: ADME, organism-based, Canis lupus familiaris, Kidney; set-up: dose 0.5 mg/kg, route intravenous; details: in vivo; how it was run: as §1
[10] = Elimination rate constant in Beagle dog at 0.5 mg/kg, iv administered as bolus dose by HPLC-based liquid scintillation counting analysis; format: ADME, organism-based, Canis lupus familiaris; set-up: dose 0.5 mg/kg, route intravenous; details: in vivo; how it was run: as §4
[11] = In vivo plasma protein binding in Crj:CD(SD)IGS rat at 0.125 mg/hr, iv administered as continuous infusion by ultrafiltration method in presence of 62 mg/hr/kg probenecid; format: ADME, organism-based; details: with probenecid 62 mg/hr/kg, read-out: PPB (converted); how it was run: as §3
Rattus norvegicus [12] = test: Intrinsic total body clearance in Crj:CD(SD)IGS rat at 0.125 mg/hr, iv administered as continuous infusion by HPLC based liquid scintillation counting analysis in presence of 62 mg/hr/kg probenecid; format: ADME, organism-based; details: in vivo; how it was run: as §3
[13] = Terminal half life in Beagle dog at 0.5 mg/kg, iv administered as bolus dose by HPLC-based liquid scintillation counting analysis; format: ADME, organism-based, Canis lupus familiaris; set-up: dose 0.5 mg/kg, route intravenous; details: in vivo, read-out: beta t1/2 (converted); how it was run: as §4
[14] = Plasma concentration in Crj:CD(SD)IGS rat at 0.125 mg/hr, iv administered as continuous infusion measured after 3 hrs by HPLC based liquid scintillation counting analysis in presence of probenecid; format: ADME, organism-based; details: with probenecid (dose not stated)
How it was run: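 Rats were continuously infused iv with [14C]M-III at 0.125 mg/rat/h, plus probenecid (4.7, 9.4, 18.6 mg/rat/h) or vehicle. Femoral-artery blood was taken at 0.5, 1, 2, 3 and 4 h, with terminal aortic blood at 5 h. Plasma radioactivity was measured, with probenecid quantified by HPLC-UV at 240 nm against spiked-plasma calibration from 0.1 to 100 µg/ml.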

[15] = Drug excretion in Beagle dog urine assessed as excretion ratio of [14C] at 0.5 mg/kg, iv administered as bolus dose measured from 0 to 168 hrs by HPLC-based liquid scintillation counting analysis; format: ADME, organism-based, Canis lupus familiaris; set-up: dose 0.5 mg/kg, route intravenous; details: in vivo
How it was run: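 Male rats in metabolic cages with urine/feces separator, or beagle dogs, after a 0.5 mg/kg iv bolus of [14C]M-III in saline. Radioactivity in urine and feces collected 0–24 h (rats) or 0–168 h (dogs) was counted and expressed as percent of dose. Mean ± S.D., n = 3.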

[16] = Total body clearance in Crj:CD(SD)IGS rat at 0.125 mg/hr, iv administered as continuous infusion by HPLC based liquid scintillation counting analysis in presence of 16 mg/hr/kg probenecid; format: ADME, organism-based; details: in vivo, with probenecid 16 mg/hr/kg; how it was run: as §3
[17] = In vitro plasma protein binding in dog at 5 ug/ml by ultrafiltration method; format: ADME, cell-free, Canis lupus familiaris; details: read-out: PPB (converted); how it was run: as §5
[18] = Unbound fraction in Crj:CD(SD)IGS rat plasma at 0.125 mg/hr, iv administered as continuous infusion by ultrafiltration method in presence of 31 mg/hr/kg probenecid; format: ADME, organism-based; details: with probenecid 31 mg/hr/kg; how it was run: as §3
Canis familiaris = test: Unbound renal clearance in Beagle dog at 0.5 mg/kg, iv administered as bolus dose measured from 0 to 168 hrs by HPLC-based liquid scintillation counting analysis; format: ADME, organism-based, Canis lupus familiaris, Kidney; set-up: dose 0.5 mg/kg, route intravenous; details: in vivo; how it was run: as §1
[19] = Total body clearance in Beagle dog at 0.5 mg/kg, iv administered as bolus dose by HPLC-based liquid scintillation counting analysis; format: ADME, organism-based, Canis lupus familiaris; set-up: dose 0.5 mg/kg, route intravenous; details: in vivo; how it was run: as §4

- dose excreted [1]: 19.5%
- Kp [2]: 0.2
- CL (Rattus norvegicus [3]): 53.83 mL/min/kg
- fraction unbound [4]: 0.078
- clearance [5]: 10.5 mL/min/kg
- fraction unbound [6]: 0.088
- fraction unbound at 50 ug/ml [7]: 0.102
- Kp [8]: 0.1
- Cp (Plasma): 2500 ng/mL
- CL renal [9]: 0.00468 mL/min/kg
- k el [10]: 1.68e-06 s⁻¹
- fraction unbound [11]: 0.184
- CL (Rattus norvegicus [12]): 9.38 mL/min/kg
- half-life [13]: 120 h
- concentration at 3 h [14]: 3600 ng/mL
- Drug excretion [15]: 44.6%
- clearance [16]: 4.45 mL/min/kg
- fraction unbound at 5 ug/ml [17]: 0.087
- fraction unbound [18]: 0.197
- CL free (Canis familiaris): 0.0585 mL/min/kg
- clearance [19]: 0.0147 mL/min/kg
Compound: N[14c]1[14cH][14cH][14c](OS(=O)(=O)O)[14cH][14c]1Cl

Source: ChEMBL document CHEMBL3526115, “Differences in the pharmacokinetics of 4-amino-3-chlorophenyl hydrogen sulfate, a metabolite of resatorvid, in rats and dogs” (Drug Metab Dispos, 2012)
